Test results as given in article PMC4486263 (Journal of biomolecular screening, 2014).
Entries after “also recorded” stand apart in the source; their conditions may differ. Blank lines part the entries; values can stand above or below the compound they belong to.

Key:
[1] = molecular target: CtBP1-E1A peptide interaction (Homo sapiens, UniProt Q13363); assay: Fluorescence polarization assay with FITC-labeled E1A 14-mer peptide; format: binding; conditions: for disruption of the CtBP1-peptide interaction (in words): up to 100 μM
Six1-Eya2 interaction = molecular target: T1, Six1-Eya2 interaction (Homo sapiens, UniProt O00167+Q15475); assay: Counterscreen AlphaScreen assay, Six1-Eya2; format: binding; conditions: 20 nM to 50 μM
T1 sequence (Q15475 1-284): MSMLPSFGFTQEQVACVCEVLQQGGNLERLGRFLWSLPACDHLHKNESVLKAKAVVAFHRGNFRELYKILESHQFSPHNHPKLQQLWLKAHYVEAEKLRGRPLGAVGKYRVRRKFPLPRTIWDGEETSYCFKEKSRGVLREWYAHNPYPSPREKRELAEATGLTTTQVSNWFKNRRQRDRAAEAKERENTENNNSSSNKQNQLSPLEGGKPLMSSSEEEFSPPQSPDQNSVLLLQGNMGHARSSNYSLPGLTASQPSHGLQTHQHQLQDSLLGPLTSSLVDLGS
T1 sequence (O00167 1-538): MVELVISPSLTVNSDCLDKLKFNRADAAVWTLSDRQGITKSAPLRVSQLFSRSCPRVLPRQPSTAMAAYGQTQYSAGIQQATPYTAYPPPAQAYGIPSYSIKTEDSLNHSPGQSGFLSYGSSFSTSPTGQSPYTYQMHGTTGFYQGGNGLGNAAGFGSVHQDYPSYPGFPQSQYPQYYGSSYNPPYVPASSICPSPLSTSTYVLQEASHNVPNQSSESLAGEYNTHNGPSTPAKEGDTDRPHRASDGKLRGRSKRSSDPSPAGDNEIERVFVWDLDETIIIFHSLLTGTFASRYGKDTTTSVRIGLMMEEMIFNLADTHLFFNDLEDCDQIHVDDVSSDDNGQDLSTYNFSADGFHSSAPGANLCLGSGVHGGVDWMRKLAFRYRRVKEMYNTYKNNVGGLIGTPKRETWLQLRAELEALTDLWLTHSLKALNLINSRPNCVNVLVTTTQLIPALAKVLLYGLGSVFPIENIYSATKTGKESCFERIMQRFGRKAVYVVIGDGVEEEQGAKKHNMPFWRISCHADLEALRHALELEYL
Procedure, shortened: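 Counterscreen AlphaScreen with 200 nM 6xHis-Eya2 and GST-Six1 in 50 mM Tris pH 8.0, 250 mM NaCl, 0.05% BSA, 0.02% Tween-20. Test compound was added at 20 nM to 50 μM. Glutathione donor and Ni-chelate acceptor beads were added from a 25 ng/μL (each) bead solution. Incubated 2 h at 25 °C, then read in AlphaScreen mode.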

CtBP1 = CtBP1 (Homo sapiens, UniProt Q13363); assay: CtBP1 enzymatic assay; format: biochemical; conditions: NADH oxidation, 340 nm
Procedure, shortened: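 E. coli-expressed His-CtBP1 (2 μM) in PBS with NADH. Test compound was added at increasing concentrations in 100 μL reactions after a 2 min incubation at 30 °C. Substrate reduction followed as NADH disappearance at 340 nm by spectrophotometer. Activity expressed as nmol NADH/min/mg protein.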

NCI 60 tumor-cell panel = conditions: ref http://dtp.nci.nih.gov/; cited from earlier work
CtBP1-E1A interaction [2] = molecular target: T2, CtBP1-E1A interaction (Homo sapiens, UniProt Q13363); assay: Competitive ELISA; format: binding; conditions: read-out: IC50, disruption of the CtBP1-E1A interaction
Procedure, shortened: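 Plates coated with His-tagged CtBP1 (E. coli-expressed, Ni-affinity then size-exclusion purified) in 50 mM Tris pH 8.0, 250 mM NaCl, 1 h at 25 °C. Blocked 1 h with 1% BSA/0.05% Tween-20 in 50 mM Tris pH 8.0, 250 mM NaCl, 1 mM TCEP. GST-Ad5 E1A was added with increasing test compound concentrations in triplicate for 1 h at 25 °C. Detection used rabbit anti-GST (1:1500), then goat anti-rabbit (1:2500), 1 h each, and ABTS absorbance.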

CtBP1-E1A interaction [3] = molecular target: T2, CtBP1-E1A interaction; assay: CtBP1-E1A AlphaScreen assay; format: binding; conditions: for disruption of the CtBP1-E1A interaction (in words): up to 100 μM
[4] = tested on: CtBP1-mediated repression of the E-cadherin promoter; assay: E-cadherin promoter luciferase reporter assay in H1299 cells; format: cell-based; conditions: 18 hrs, normalized to Renilla
Procedure, shortened: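 H1299 cells were seeded at 2000 cells/well and adhered overnight. FuGENE 6 transfection used 30 ng/well pGL3-E-cadherin promoter plus 10 ng/well Renilla luciferase. After 10 h, cells were treated with varying test compound concentrations for a further 18 h. Passive lysis, then dual-luciferase measurement with Firefly normalised to Renilla.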

lactate dehydrogenase = assay: Lactate dehydrogenase enzymatic assay; format: biochemical
Procedure, shortened: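 Lactate dehydrogenase at 5 nM in PBS with 100 μM NADH. Incubated with 5 μM pyruvate or varying test compound concentrations for 1 min at 30 °C. NADH consumption monitored spectrophotometrically at 340 nm; activity as nmol/min/mg protein.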

[5] = tested on: MEF3 promoter (SIX1 transcriptional complex); assay: MEF3 promoter luciferase reporter assay in H1299 cells; format: cell-based; conditions: 18 hrs, normalized to Renilla
Procedure, shortened: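 H1299 cells were seeded at 2000 cells/well and adhered overnight. FuGENE 6 transfection used 60 ng/well pGL3-MEF3 promoter, 40 ng/well Six1, 30 ng/well Eya2 and 14 ng/well Renilla luciferase. After 10 h, cells were treated with varying test compound concentrations for 18 h. Dual-luciferase read-out after passive lysis, with Firefly normalised to Renilla.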

IC50 ([1]; read-out: IC50, CtBP1-E1A peptide interaction, 3 μM CtBP1, 5 nM FITC-E1A peptide): 0.61 ± 0.12 µM
maximal activity as CtBP1 substrate (CtBP1): 28.5 ± 4.9 nmol/min/mg protein
IC50 (CtBP1-E1A interaction [2]): 10 ± 1.3 µM
IC50 (CtBP1-E1A interaction [3]; read-out: IC50, inhibition of the CtBP1-E1A interaction): 2.9 µM
Compound: O=C1C(SCCO)=C(SCCO)C(=O)c2ccccc21 [NSC95397]
disruption of the CtBP1-peptide interaction (in words) [1]: able to disrupt the interaction; also recorded: efficiently inhibits
inhibition of the Six1-Eya2 interaction (Six1-Eya2 interaction): did not inhibit; also recorded: does not inhibit; also recorded: did not detect a loss of AlphaScreen signal
average GI50s over all cell lines (NCI 60 tumor-cell panel): 1.04 µM
disruption of the CtBP1-E1A interaction (in words) (CtBP1-E1A interaction [3]): able to disrupt the interaction; also recorded: efficiently inhibits
luciferase activity, E-cadherin promoter [4]: able to disrupt CtBP-mediated transcriptional repression; also recorded: increased with increasing concentrations; also recorded: can reverse CtBP-mediated transcriptional repression
inhibition of LDH (pyruvate reduction) (lactate dehydrogenase; 5 μM pyruvate, up to 100 μM compound): did not significantly inhibit; also recorded: unable to detect any inhibition; also recorded: unable to inhibit
substrate of LDH (NADH consumption without pyruvate) (lactate dehydrogenase; increasing concentrations, no pyruvate): nor did it exhibit significant consumption of NADH; also recorded: did not detect a significant loss in NADH levels
luciferase activity, MEF3 promoter [5]: unaltered; also recorded: has no effect

inhibition of the Six1-Eya2 interaction (Six1-Eya2 interaction): efficiently inhibited
Compound: O=C1c2ccccc2C(=O)c2c(NCCc3ccc(O)cc3)ccc(NCCc3ccc(O)cc3)c21 [JFD00244]

LDH activity with substrate (lactate dehydrogenase): 9680 ± 558 nmol/min/mg protein
Compound: CC(=O)C(=O)O [pyruvate]

Further lines, the compound ahead of its results:

Compound: CCCCc1ccc(C(=O)O)nc1 [fusaric acid]
disruption of the CtBP1-peptide interaction (in words) [1]: inactive; also recorded: unable to disrupt
inhibition of the Six1-Eya2 interaction (Six1-Eya2 interaction): did not inhibit

Compound: CCCn1c(=O)c2[nH]c(C3CCCC3)nc2n(CCCOC(=O)c2ccc(S(=O)(=O)F)cc2)c1=O [FSCPX]
disruption of the CtBP1-peptide interaction (in words) [1]: inactive; also recorded: unable to disrupt
inhibition of the Six1-Eya2 interaction (Six1-Eya2 interaction): did not inhibit

Compound: CSCCC(=O)C(=O)O [MTOB, 4-methylthio-2-oxobutanoic acid]
disruption of the CtBP1-peptide interaction (in words) [1]: ineffective at disrupting the interaction; also recorded: unable to inhibit
disruption of the CtBP1-E1A interaction (in words) (CtBP1-E1A interaction [3]): ineffective at disrupting the interaction; also recorded: unable to inhibit; also recorded: unable to affect the protein interaction

Compound: O=C1O/C(=C/Br)CCC1c1cccc2ccccc12 (centres unmarked) [bromoenol lactone]
inhibition of the Six1-Eya2 interaction (Six1-Eya2 interaction): efficiently inhibited

Compound: Nc1c(S(=O)(=O)O)cc(Nc2ccc(Nc3nc(Cl)nc(Nc4cccc(S(=O)(=O)O)c4)n3)c(S(=O)(=O)O)c2)c2c1C(=O)c1ccccc1C2=O [reactive blue 2]
inhibition of the Six1-Eya2 interaction (Six1-Eya2 interaction): efficiently inhibited

Compound: O.c1cnc2c(c1)ccc1cccnc12 [10-phenanthroline monohydrate]
inhibition of the Six1-Eya2 interaction (Six1-Eya2 interaction): efficiently inhibited
